Screening results (PubChem BioAssay)
APP 5'UTR act – activators of APP 5'UTR luciferase reporter, primary screen, SH-SY5Y cells. SH-SY5Y APP 5'UTR luciferase reporter, luminescence; zero percent = DMSO vehicle wells. activation, % at 2 µM. actives 1% (n = 190,000). AID 1276, 2008;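 active = activation above a set limit, based on mean plus 3 SD of controls, cut at about 140% in these data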
STAT1 act – STAT1 signaling activators, primary screen, cell-based, HTS, luciferase reporter | NIH 3T3 STAT1-luciferase reporter, IFN-gamma, luminescence; 100% = IFN-gamma alone, no compound | activation (% of control), % at 5.5 µM | actives 2.6% (n = 200,000) | AID 932, 2007;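 active = activation above the screen-wide mean activation plus 3 SD, cut at about 130% in these data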;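 note: raw ratio to IFN-gamma control signal so 100% means no change and 0% no light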
AHR activator – AHR activators, primary screen, cell-based, luminescence, luciferase reporter, human; actives 2.5% (n = 320,000); AHR-responsive luciferase reporter cells; AID 2796, 2010; Aryl hydrocarbon receptor (Homo sapiens), P35869; activation, % at 5 µM; in the data active = activation above about 47%;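 note: 0% = vehicle wells and 100% = reference agonist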
NF-kB neuron act – activators of NF-kB expression in neurons, primary screen, cell-based, HTS. actives 1.6% (n = 190,000). human neuronal cells, NF-kB reporter expression; stronger effect = higher value. fold change at 12.5 µM; in the data active = fold change above about 3.3
PERK inhibitor – block of dimerizer-induced PERK translation repression, primary screen, PERK inhibitor project, CHO PERK-DD cells, SEAP luminescence, HTS; CHO PERK-DD fusion, SEAP luminescence translation reporter; AID 1416, 2008; Eukaryotic translation initiation factor 2-alpha kinase 3 (Homo sapiens), Q9NZJ5; actives 0.17% (n = 220,000); inhibition, % at 5.6 µM;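 active = inhibition above the mean inhibition of all tested compounds plus 3 SD, set separately per screening campaign, cut at about 2.9% in these data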;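 note: PERK kinase domain activated by AP20187 dimerizer at 100 nM; 0% = DMSO with dimerizer and 100% = rapamycin at 8.4 µM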
Target sequence (Q9NZJ5 whole entry, looked up, the tested form may be a part): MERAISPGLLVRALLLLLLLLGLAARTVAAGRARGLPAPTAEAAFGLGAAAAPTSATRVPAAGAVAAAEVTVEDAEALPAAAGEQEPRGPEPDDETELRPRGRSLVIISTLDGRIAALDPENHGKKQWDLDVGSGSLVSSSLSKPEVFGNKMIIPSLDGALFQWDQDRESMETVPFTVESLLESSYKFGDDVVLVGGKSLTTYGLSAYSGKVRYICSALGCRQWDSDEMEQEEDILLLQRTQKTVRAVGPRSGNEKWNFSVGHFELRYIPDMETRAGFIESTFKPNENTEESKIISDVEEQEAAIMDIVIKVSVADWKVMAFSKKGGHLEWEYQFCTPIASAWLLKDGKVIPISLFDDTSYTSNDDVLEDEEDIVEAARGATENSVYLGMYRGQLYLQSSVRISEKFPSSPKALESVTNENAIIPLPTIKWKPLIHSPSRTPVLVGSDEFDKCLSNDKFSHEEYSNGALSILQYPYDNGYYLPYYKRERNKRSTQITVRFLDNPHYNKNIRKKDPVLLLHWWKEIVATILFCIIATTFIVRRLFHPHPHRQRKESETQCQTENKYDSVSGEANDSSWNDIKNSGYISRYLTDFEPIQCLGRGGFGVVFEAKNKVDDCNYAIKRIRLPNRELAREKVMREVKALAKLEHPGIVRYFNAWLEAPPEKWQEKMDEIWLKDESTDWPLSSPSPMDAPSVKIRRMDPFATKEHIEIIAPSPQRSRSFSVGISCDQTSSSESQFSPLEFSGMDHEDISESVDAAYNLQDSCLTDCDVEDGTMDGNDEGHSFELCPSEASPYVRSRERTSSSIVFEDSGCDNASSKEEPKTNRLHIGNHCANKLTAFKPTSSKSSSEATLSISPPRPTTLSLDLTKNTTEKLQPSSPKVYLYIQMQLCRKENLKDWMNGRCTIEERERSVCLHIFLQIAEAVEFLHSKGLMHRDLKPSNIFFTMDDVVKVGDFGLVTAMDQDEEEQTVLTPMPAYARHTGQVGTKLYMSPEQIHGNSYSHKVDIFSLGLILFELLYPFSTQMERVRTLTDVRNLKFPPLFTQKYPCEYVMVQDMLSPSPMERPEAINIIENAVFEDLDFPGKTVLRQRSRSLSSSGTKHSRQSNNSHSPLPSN
MDM2 E3 inh – MDM2-luciferase reporter signal enhancers, primary screen, MDM2 E3 ligase inhibitor project, cell-based, luminescence, 1536-well; E3 ubiquitin-protein ligase Mdm2 (Homo sapiens), Q00987; cell-based MDM2 ubiquitination luciferase reporter, 2 h; 0 = plate control, 100 = twice control, blank-subtracted; signal enhancement, % at 5 µM; actives 0.11% (n = 210,000); AID 1230, 2008;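 active = signal enhancement of 30% or more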;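 note: luminescence tracks abundance of the self-degrading MDM2-luciferase fusion protein; higher signal means inhibition of MDM2 E3 ligase activity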
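Buffer or medium: Cells held in DMEM | Assay system: Stable mammalian line carrying autodegrading MDM2–luciferase fusion reporter | Quantity: 2000 cells/well | Times: 4 h settle plus 2 h compound, 37 °C | Doses: One concentration, 5 µM, with 0.2% DMSO | Technique: Luminescence with SteadyLite reagent, 15 min at room temperature | Benchmarks: Plate controls and plate blanks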
Active calls of the source: *; x = no result shown. Rows were chosen to be rich in hits. Some 4.5% of all compounds tested hit in one or more screens of this group.

SMILES | APP 5'UTR act | STAT1 act | AHR activator | NF-kB neuron act | PERK inhibitor | MDM2 E3 inh
c1ccc(C2=Nc3ccccc3SC2c2nc3ccccc3[nH]2)cc1 (stereo unspecified) | 110 | 128 | 24 | 6.7* | 0 | -27
O=C(Nc1ccc(N2CCOCC2)c(Cl)c1)c1ccccc1F | 127 | 138* | -10 | 5.1* | 0 | -27
NNc1nc2c(Cl)ccc(Cl)c2s1 | -12 | 85 | 56* | 0.85 | 0 | -4
O=C(CCc1nc2ccccc2c(=O)[nH]1)N1CCN(c2ccccc2Cl)CC1 | x | x | 0 | x | x | x
Fc1cccc(/C=N/Nc2ccccn2)c1 | 113 | 138* | 11 | 2.3 | 1 | -12
Cc1[nH]c2ccccc2c1N=Nc1cc(C(=O)O)cc(C(=O)O)c1 | 4 | 104 | 8 | 1.1 | 2 | 1
CCc1ccc(Nc2nnc(SCC(=O)Nc3sccc3C(N)=O)s2)cc1 | 42 | 105 | 60* | 0.8 | 0 | 0
O=c1[nH]c(/C=C2\C=Nc3ccccc32)c(O)n1Cc1ccccc1F | -63 | 97 | 16 | 6.9* | 0 | -1
COc1ccc(C(=O)OCC(=O)N2CCCC2=O)c(OC)c1 | 3 | 139* | -2 | 1.1 | 1 | -1
c1ccc2sc(NN=C3CCCCCC3)nc2c1 | 149* | 66 | 51* | 2.9 | 1 | -63
CCOC(=O)c1sc(=NC(=O)c2ccc(Cl)s2)n(C)c1C | 146* | 151* | 21 | 1.5 | 1 | -28
O=C(/C=C/c1cccnc1)/C=C/c1cccnc1 | x | x | x | x | -1 | 39*
O=[N+]([O-])c1ccc(-c2cc(-c3ccc(Cl)cc3)n[nH]2)cc1 | 9 | 138* | -12 | 1.7 | 0 | -5
CN(CC(=O)Nc1ccccc1Cl)C(=O)c1cc(-c2cccs2)nn1-c1ccccc1 | x | x | 2 | x | x | x
CC(C)N1C(=O)/C(=C\c2nc3ccccc3c(=O)[nH]2)c2ccccc21 | 0 | 107 | 35 | 0.84 | -1 | -1
CCOC(=O)Cn1nc(C)c(NC(=O)c2ccc(Br)o2)c1C | x | x | 3 | x | x | x
Cc1ccc(-c2csc(NC(=O)c3cccc(S(=O)(=O)N4CCN(C)CC4)c3)n2)cc1 | 0 | 97 | 0 | 0.49 | -1 | 8
CSc1ccccc1NC(=O)COC(=O)CCc1ccccc1 | x | x | -1 | x | x | x
CCc1ccc(-c2cc(C)no2)cc1S(=O)(=O)N1CCN(c2ccc(F)cc2)CC1 | x | x | 3 | x | x | x
Nc1ccc(C#Cc2c(-c3ccsc3)oc3ccc(N4CCOCC4)cc23)cc1 | x | x | 70* | x | x | x
O=C(O)c1ccc(Nc2nc3c(s2)CCCC3)cc1 | 65 | 36 | -11 | 3.5* | 0 | -83
Cc1ccc(C(=O)COC(=O)c2cccs2)cc1 | 198* | 77 | 3 | 7.5* | 1 | -69
COCCCNC(=O)C(F)(F)C(F)(F)C(=O)NCCCOC | -5 | 99 | 0 | 1.1 | 1 | -10
C/C(=N\NC(=O)c1nn(C)c(C)c1Br)c1cccc(NC(=O)c2ccc(F)cc2)c1 | 60 | 139* | -11 | 1.4 | -1 | -5
c1ccc2c(c1)[nH]c1c(N3CCSCC3)ncnc12 | 20 | 66 | 42 | 0.33 | 0 | -28
SMILES | APP 5'UTR act | STAT1 act | AHR activator | NF-kB neuron act | PERK inhibitor | MDM2 E3 inh
CCC(C)c1ccc(NC(=O)COc2c(F)c(F)c(C(F)(F)F)c(F)c2F)cc1 (stereo unspecified) | 5 | 98 | 5 | 0.95 | 1 | 7
COCCNC(=O)c1c(N)n(/N=C/c2cccs2)c2nc3ccccc3nc12 | 3 | 105 | 50* | 0.35 | 0 | -12
COc1ccc2oc(C(=O)Nc3nnc(C)s3)c(C)c2c1 | x | x | -7 | x | x | x
O=C(O)c1cc(N/N=C/c2ccc3c(c2)OCCO3)ccc1Cl | 82 | 58 | -3 | 5.5* | 1 | -80
Cc1noc(C)c1CSCC(=O)NCCN1C(=O)S/C(=C\c2ccccc2F)C1=O | x | x | 3 | x | x | x
O=C(Nc1ccc(Cl)c([N+](=O)[O-])c1)c1ccc2c(c1)OCCO2 | 168* | 139* | -4 | 3.7* | 0 | -15
Cc1nn(-c2ccccc2)c(Cl)c1/C=N/NC(=O)c1ccc(NS(=O)(=O)c2cccs2)cc1 | 37 | 137* | 8 | 2.2 | 0 | -18
Cc1cc(N2CCCCCC2)nc2ccc(F)cc12 | -9 | 90 | 58* | x | 0 | x
O=C(c1ccccc1)c1ccc(OCCOCCN2CCN(Cc3ccccc3)CC2)cc1 | 6 | 79 | 2 | 0.77 | 0 | -7
O=C(N/N=C/c1ccccn1)c1cccs1 | 18 | 132* | 5 | 1.2 | 1 | -11
N#C/C(=C\c1cccs1)C(=O)NCc1ccccc1 | 8 | 104 | -2 | 1.4 | 0 | -8
Cc1cccnc1NC(=O)Cn1nc([N+](=O)[O-])cc1C | -14 | 99 | 1 | 1.2 | 0 | -3
CC(=O)CSc1ncnc2c1cnn2-c1ccccc1 | 120 | 123 | -3 | 7.2* | 1 | -26
COc1ccc(-c2cc(-c3ccc(OC)cc3)nc(-c3ccc4c(c3)NC(=O)CO4)c2)cc1 | -8 | 93 | 7 | 1.1 | 1 | -21
Cc1cccc2cc3c(NC(=O)c4ccccn4)nn(C)c3nc12 | 5 | 91 | 49* | 0.64 | 1 | -7
CC(NC(=O)CCNC(=O)c1ccco1)c1ccccc1 (stereo unspecified) | x | x | 0 | x | x | x
CC(Oc1ccc(C(=O)c2ccccc2)cc1)C(=O)N1CCOCC1 (stereo unspecified) | x | x | -1 | x | x | x
CSc1ccc(/C=N/NC(=O)c2cccc(O)c2)cc1 | 159* | 97 | 20 | 4.5* | 0 | -67
COC(=O)CSc1nc2cc(OC)ccc2cc1C#N | 155* | 142* | 5 | 14* | 1 | -3
C(=N\Nc1ccccn1)/c1ccc2c(c1)OCCO2 | 140* | 137* | 18 | 1 | 1 | -47
O=C(O)CCc1nn2c3ccccc3nc2n(Cc2ccccc2)c1=O | -1 | 101 | -2 | 0.92 | 1 | 22
O=C(CN1CCCC1)NCc1ccccc1 | x | x | 1 | x | x | x
Cc1nnsc1C(=O)Nc1ccccc1 | 31 | 99 | 1 | 1.2 | 0 | -16
O=C(NNC(=O)C1CC1)c1cc(Br)c(Br)s1 | x | x | 10 | x | x | x
Cc1sc2nc(CN3CCCCC3)nc(Nc3ccc4c(c3)OCCO4)c2c1C | 27 | 105 | 9 | 1.1 | -1 | -30
